≈ marks a conversion by molar mass, not a printed value. Calls of active or inactive are those of the source. The rule behind the calls is not given here.
Columns and labels:
L929 = test: Cytotoxicity against mouse L929 cells; format: cell-based
Jurkat = test: Cytotoxicity against human Jurkat cells; format: cell-based
Staphylococcus aureus [1] = test: Antibacterial activity against methicillin-resistant Staphylococcus aureus clinical isolate 3; format: functional
Summary of the method: (§1)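 Broth microdilution MIC against clinical S. aureus isolates (incl. MRSA), run per NCCLS guidelines in 96-well plates. Test sample dissolved in sterile water to a 200 µg mL-1 working concentration, then doubling dilutions in Mueller-Hinton broth. Incubated at 37 °C, growth read visually plus resazurin indicator. MIC reported in µg/mL.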

A-375 = test: Cytotoxicity against human A375 cells; format: cell-based
Enterococcus faecalis = test: Antibacterial activity against Streptococcus faecalis NCTC 775; format: functional; details: Enterococcus faecalis, NCTC 775; read-out: MIC
Summary of the method: (§2)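 Broth microdilution in Mueller-Hinton broth. Samples were dissolved in sterile water to 200 µg mL-1 as the working solution and doubling dilutions were made across rows. Plates were incubated at 37 °C and inspected visually, with resazurin added as growth indicator. MIC reported in µg mL-1.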

Staphylococcus aureus [2] = test: Antibacterial activity against methicillin-sensitive Staphylococcus aureus NCTC 6571; format: functional; details: Staphylococcus aureus, NCTC 6571; read-out: MIC; summary of the method: as §2
Staphylococcus aureus [3] = test: Antibacterial activity against methicillin-resistant Staphylococcus aureus clinical isolate 4; format: functional; summary of the method: as §1
[4] = Cytotoxicity against human TE671 cells; format: cell-based; details: te-671
H9c2 = test: Cytotoxicity against rat H9C2 cells; format: cell-based
Staphylococcus aureus [5] = test: Antibacterial activity against methicillin-resistant Staphylococcus aureus clinical isolate 5; format: functional; summary of the method: as §1
Staphylococcus aureus [6] = test: Antibacterial activity against methicillin-resistant Staphylococcus aureus clinical isolate 2; format: functional; summary of the method: as §1
Aspergillus niger = test: Antifungal activity against Aspergillus niger IMI 149007; format: functional
Summary of the method: (§3)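 Antifungal microdilution in Sabouraud broth. Test sample at 200 µg mL-1 working solution in sterile water was serially doubled down successive rows. Incubation was at 25 °C, followed by visual growth check and addition of resazurin indicator. Read-out is MIC in µg mL-1.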

Staphylococcus aureus [7] = test: Antibacterial activity against methicillin-resistant Staphylococcus aureus clinical isolate 1; format: functional; summary of the method: as §1
[8] = tested on: Mycolicibacterium fortuitum; test: Antibacterial activity against Mycobacterium fortuitum NCTC 10394; format: functional; summary of the method: as §2
Staphylococcus aureus [9] = test: Antibacterial activity against Staphylococcus aureus LS1 in mouse at 40 mg/kg, ip; format: functional, organism-based; design: dose 40 mg/kg
Summary of the method: (§4)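 Mice of 18-22 g, five per group, were inoculated intravenously with 50 million cfu of S. aureus LS-1, which causes bacteraemia and then joint localization within 3-4 days. A single dose (groups at 60, 40, 20 or 10 mg/kg) was given iv or ip. Joint inflammation was scored, with caliper measurement of affected joint diameter.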

Candida albicans = test: Antifungal activity against Candida albicans NCPF 3179; format: functional; details: Candida albicans; read-out: MIC; summary of the method: as §3
HS27 = test: Cytotoxicity against human HS27 cells; format: cell-based
Staphylococcus aureus [10] = test: Antibacterial activity against Staphylococcus aureus LS1 in mouse at 20 mg/kg, ip; format: functional, organism-based; design: dose 20 mg/kg; summary of the method: as §4

Row | SMILES | Activity (L929) | Activity (Jurkat) | MIC (Staphylococcus aureus [1]) [µg/mL] | Activity (A-375) | MIC (Enterococcus faecalis) [µg/mL] | MIC (Staphylococcus aureus [2]) [µg/mL] | MIC (Staphylococcus aureus [3]) [µg/mL] | Activity [4] | Activity (H9c2) | MIC (Staphylococcus aureus [5]) [µg/mL] | MIC (Staphylococcus aureus [6]) [µg/mL] | MIC (Aspergillus niger) [µg/mL] | MIC (Staphylococcus aureus [7]) [µg/mL] | MIC [8] [µg/mL] | Activity (Staphylococcus aureus [9]) | MIC (Candida albicans) [µg/mL] | Activity (HS27) | Activity (Staphylococcus aureus [10])
1 | COc1ccc(/C=C/c2ccc(C(=O)Nc3cc(C(=O)Nc4cc(C(=O)NCCN5CCOCC5)n(C)c4)n(C)c3)cn2)cc1 | Non-toxic | Non-toxic | 2 (≈ 3.27 µM) | Non-toxic | 6 (≈ 9.81 µM) | 6 (≈ 9.81 µM) | 2 (≈ 3.27 µM) | Non-toxic | Non-toxic | 0.5 (≈ 0.817 µM) | 4 (≈ 6.54 µM) | 50 (≈ 81.7 µM) | 0.5 (≈ 0.817 µM) | 50 (≈ 81.7 µM) | Active | 25 (≈ 40.9 µM) |  | 
2 | CN(C)CCCNC(=O)c1cc(NC(=O)c2cc(NC(=O)c3cc(/C=C/c4ccc([N+](=O)[O-])cc4)cn3C)cn2C)cn1C |  |  | > 64 |  | 50 (≈ 83.2 µM) | 50 (≈ 83.2 µM) | > 64 |  |  | > 64 | > 64 | > 50 | > 64 | > 50 |  | > 50 |  | 
3 | COc1cccc(C(=N)Nc2cc(C(=O)Nc3cc(C(=O)Nc4nc(C(=O)NCCN5CCOCC5)c(C(C)C)s4)n(C)c3)n(C)c2)c1 |  |  | 32 (≈ 47.4 µM) |  | > 50 | > 50 | 32 (≈ 47.4 µM) |  |  | 32 (≈ 47.4 µM) | 64 (≈ 94.7 µM) | > 50 | 16 (≈ 23.7 µM) | > 50 |  | > 50 |  | 
4 | CC(C)c1sc(NC(=O)c2cc(NC(=O)c3cc(NC(=O)c4ccc5c(c4)OCO5)cn3C)cn2C)nc1C(=O)NCCCN(C)C |  |  | 64 (≈ 96.6 µM) |  | 25 (≈ 37.7 µM) | 13 (≈ 19.6 µM) | 64 (≈ 96.6 µM) |  |  | 64 (≈ 96.6 µM) | 64 (≈ 96.6 µM) | > 50 | 8 (≈ 12.1 µM) | > 50 |  | > 50 |  | 
5 | Cn1cc(NC(=O)c2cc(NC(=O)c3cc(/C=C/c4ccc5ccccc5n4)cn3C)cn2C)cc1C(=O)NCCN1CCOCC1 |  |  | 64 (≈ 101 µM) |  | 13 (≈ 20.5 µM) | 13 (≈ 20.5 µM) | 32 (≈ 50.4 µM) |  |  | 16 (≈ 25.2 µM) | 64 (≈ 101 µM) | > 50 | 4 (≈ 6.3 µM) | > 50 |  | > 50 |  | 
6 | Cn1cc(NC(=O)c2cc(NC(=O)c3ccc(/C=C/c4cnc5ccccc5c4)cc3)cn2C)cc1C(=O)NCCN1CCOCC1 [MGB-BP-3] | Non-toxic |  | 0.12 (≈ 0.19 µM) |  | 25 (≈ 39.6 µM) | 3 (≈ 4.75 µM) | 0.25 (≈ 0.396 µM) |  |  | 0.12 (≈ 0.19 µM) | 0.25 (≈ 0.396 µM) | 25 (≈ 39.6 µM) | 0.12 (≈ 0.19 µM) | 50 (≈ 79.1 µM) |  | 50 (≈ 79.1 µM) | Non-toxic | Active
7 | CSc1ccc(/C=C/c2ccc(C(=O)Nc3cc(C(=O)Nc4cc(C(=O)NCCN5CCOCC5)n(C)c4)n(C)c3)cn2)cc1 |  |  | 2 (≈ 3.19 µM) |  | > 50 | 6 (≈ 9.56 µM) | 1 (≈ 1.59 µM) |  |  | 0.5 (≈ 0.796 µM) | 4 (≈ 6.37 µM) | > 50 | 0.5 (≈ 0.796 µM) | > 50 |  | > 50 |  | 
8 | Cn1cc(NC(=O)c2cc(NC(=O)c3ccc(/C=C/c4ccncc4)cc3)cn2C)cc1C(=O)NCCN1CCOCC1 |  |  | 1 (≈ 1.72 µM) |  | 25 (≈ 43 µM) | 2 (≈ 3.44 µM) | 1 (≈ 1.72 µM) |  |  | 0.5 (≈ 0.86 µM) | 2 (≈ 3.44 µM) | > 50 | 0.5 (≈ 0.86 µM) | > 50 |  | 50 (≈ 86 µM) |  | 
9 | COc1cccc(/C=C/c2ccc(C(=O)Nc3cc(C(=O)Nc4nc(C(=O)NCCCN(C)C)c(CCC(C)C)s4)n(C)c3)cc2)c1 |  |  | 8 (≈ 12.2 µM) |  | > 50 | > 50 | 8 (≈ 12.2 µM) |  |  | 8 (≈ 12.2 µM) | 8 (≈ 12.2 µM) | > 50 | 8 (≈ 12.2 µM) | > 50 |  | > 50 |  | 
10 | Cn1cccc1/C=C/c1ccc(C(=O)Nc2cc(C(=O)Nc3cc(C(=O)NCCN4CCOCC4)n(C)c3)n(C)c2)cc1 |  |  | 16 (≈ 27.4 µM) |  | 13 (≈ 22.3 µM) | 3 (≈ 5.14 µM) | 16 (≈ 27.4 µM) |  |  | 16 (≈ 27.4 µM) | 16 (≈ 27.4 µM) | > 50 | 4 (≈ 6.85 µM) | > 50 |  | > 50 |  | 
11 | CC(C)CCn1cc(NC(=O)c2cc(NC(=O)c3ccc4c(c3)OCO4)cn2C)cc1C(=O)Nc1cc(C(=O)NCCCN(C)C)n(C)c1 |  |  | 16 (≈ 23.8 µM) |  | > 50 | 50 (≈ 74.3 µM) | 16 (≈ 23.8 µM) |  |  | 16 (≈ 23.8 µM) | 16 (≈ 23.8 µM) | > 50 | 8 (≈ 11.9 µM) | > 50 |  | > 50 |  | 
12 | CN(C)CCCNC(=O)c1cc(NC(=O)c2cc(NC(=O)c3ccc(/C=C/c4ccncc4)cc3)cn2C)cn1C |  |  | 64 (≈ 116 µM) |  | 25 (≈ 45.2 µM) | 50 (≈ 90.3 µM) | > 64 |  |  | > 64 | 32 (≈ 57.8 µM) | > 50 | 16 (≈ 28.9 µM) | > 50 |  | > 50 |  | 
13 | CC(C)CCc1sc(NC(=O)c2cc(NC(=O)c3cc(/C=C/c4ccc([N+](=O)[O-])cc4)cn3C)cn2C)nc1C(=O)NCCCN(C)C |  |  | > 64 |  | > 50 | > 50 | > 64 |  |  | > 64 | > 64 | > 50 | > 64 | > 50 |  | > 50 |  | 
